Holding throughout (assay type): cell-based, human
Series [1] has as its system TPA-induced EBV-EA expression in Raji cells. Put plainly: EBV-EA activation assay. The settings on record: for LogCurvP: log10 transformed response fingerprint (CurveP) of the four-dose EBV-EA data; for Exp. Act.: class from experimental LogCurvP, threshold 1.25.
The nature of series [2]: Raji cell viability by Trypan Blue staining. The note with it: human, Raji cells. In a few lines: (§1)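 Raji cells incubated 48 h at 37 °C in RPMI-1640 with 10 % FCS, n-butyric acid (4 mmol), TPA (32 pmol), and test compound at 0.32, 3.2, 16 or 32 nmol (10- to 1,000-fold of TPA). Viability was scored by Trypan Blue staining, and viability above 60 % was required to count as non-cytotoxic. Each concentration was run three times and averaged.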

The next series concerns Raji cells. Put plainly: Raji cell viability by Trypan Blue staining. The settings on record: value in parentheses at 32 (1,000-fold of TPA); Trypan Blue staining. In a few lines: as §1

One may read the viability as the share of living cells, or the viability signal relative to a control. A higher viability goes with less harm to the cells.

Regarding `COc1cccc(CN(C)C(=O)/C=C/c2cccc(O)c2)c1` [Compound 1, (E)-3-(3-hydroxyphenyl)-N-(3-methoxybenzyl)-N-methylacrylamide], the LogCurvP in series [1] is listed as 1.04. The viability at 48 h, 32 nmol in series [2] was more than 60%.
Take `CN(Cc1cccc(O)c1)C(=O)/C=C/c1cccc(O)c1` [Compound 2, (E)-N-(3-hydroxybenzyl)-3-(3-hydroxyphenyl)-N-methylacrylamide]: in series [1], the “Exp. Act.” value is listed as “Marginal active (active/marginally active threshold at LogCurvP = 1.25)” and the LogCurvP came out at 1.04. Besides, the viability at 48 h, 32 nmol in series [2] was more than 60%.
As to `COc1cccc(/C=C/C(=O)NCc2cccc(OC)c2)c1` [Compound 3, (E)-N-(3-methoxybenzyl)-3-(3-methoxyphenyl)acrylamide], in series [1], the “Exp. Act.” value is reported as “Marginal active (active/marginally active threshold at LogCurvP = 1.25)” and the LogCurvP came to 1.04. Moreover, in series [2], the viability at 48 h, 32 nmol is more than 60%.
As to `O=C(/C=C/c1cccc(O)c1)NCc1cccc(O)c1` [Compound 4, (E)-N-(3-hydroxybenzyl)-3-(3-hydroxyphenyl)acrylamide], in series [1], the “Exp. Act.” value is “Marginal active (active/marginally active threshold at LogCurvP = 1.25)” and the LogCurvP came to 1.04. The same compound gave a viability at 48 h, 32 nmol in series [2] of more than 60%.
In the same order, the values of `COc1ccc(O)c(C(=O)/C=C/c2cccc(OC)c2OC)c1` [Compound 5, (E)-3-(2,3-dimethoxyphenyl)-1-(2-hydroxy-5-methoxyphenyl)prop-2-en-1-one] are “Active”, 1.43 and more than 60%.
In the same order, the values of `COc1ccc2c(c1)C(=O)CC(c1cccc(O)c1O)O2` (stereo not shown) [Compound 6, 2-(2,3-dihydroxyphenyl)-6-methoxychroman-4-one] are “Active”, 1.43 and more than 60%.
On to `O=C(/C=C/c1cccc(O)c1O)c1cc(O)ccc1O` [Compound 7, (E)-3-(2,3-dihydroxyphenyl)-1-(2,5-dihydroxyphenyl)prop-2-en-1-one], for which, in series [1], the “EBV-EA inhibition potency, comparison in words” value is given as “less potent than its ring-closed analog 9”; the “Exp. Act.” value is reported as “Active”; the LogCurvP is 1.43. The viability at 48 h, 32 nmol in series [2] was more than 60%.
Take `COc1ccc2oc(-c3ccc(OC)c(OC)c3)cc(=O)c2c1` [Compound 8, 2-(3,4-dimethoxyphenyl)-6-methoxy-4H-chromen-4-one]: in series [1], the “Exp. Act.” value is “Active” and the LogCurvP was found to be 1.43. Also, the viability at 48 h, 32 nmol in series [2] is more than 60%.
As to `O=c1cc(-c2ccc(O)c(O)c2)oc2ccc(O)cc12` [Compound 9, 2-(3,4-dihydroxyphenyl)-6-hydroxy-4H-chromen-4-one], in series [1], the “EBV-EA inhibition potency, comparison in words” value is listed as “most potent analog among the tested compounds”; the “Exp. Act.” value is “Active”; the LogCurvP is on record as 1.43. Also, in series [2], the viability at 48 h, 32 nmol was more than 60%.
In the case of `COc1ccc2oc(-c3ccc(O)c(OC)c3)cc(=O)c2c1` [Compound 10, 2-(4-hydroxy-3-methoxyphenyl)-6-methoxy-4H-chromen-4-one], in series [1], the “Exp. Act.” value is recorded as “Active” and the LogCurvP turned out to be 1.43. In series [2], the viability at 48 h, 32 nmol was more than 60%.
In the same order, the values of `COc1ccc2oc(-c3ccc(O)c(O)c3)cc(=O)c2c1` [Compound 11, 2-(3,4-dihydroxyphenyl)-6-methoxy-4H-chromen-4-one] are “Active”, 1.43 and more than 60%.
As to `COc1ccc(CCNC(=O)/C=C/c2ccc3c(c2)OCO3)cc1OC` [Compound 13, (E)-3-(benzo[d] [1, 3]dioxol-5-yl)-N-(3,4-dimethoxyphenethyl)acrylamide], in series [1], the “Exp. Act.” value is given as “Marginal active (active/marginally active threshold at LogCurvP = 1.25)” and the LogCurvP was 1.04. The “viability percentages of Raji cells” value with Raji cells is listed as more than 60%.
In the same order, the values of `O=C(/C=C/c1ccc2c(c1)OCO2)NCCc1ccc(Cl)cc1` [Compound 14, (E)-3-(benzo[d] [1, 3]dioxol-5-yl)-N-(4-chlorophenethyl)acrylamide] are “Marginal active (active/marginally active threshold at LogCurvP = 1.25)”, 0.85 and more than 60%.
In the same order, the values of `O=C(/C=C/c1ccc2c(c1)OCO2)NCCCc1ccccc1` [Compound 15, (E)-3-(benzo[d] [1, 3]dioxol-5-yl)-N-(3-phenylpropyl)acrylamide] are “Marginal active (active/marginally active threshold at LogCurvP = 1.25)”, 1.04 and more than 60%.
With `CN(C)CCCNC(=O)/C=C/c1ccc2c(c1)OCO2` [Compound 16, (E)-3-(benzo[d] [1, 3]dioxol-5-yl)-N-(3-(dimethylamino)propyl)acrylamide], in series [1], the “Exp. Act.” value is “Marginal active (active/marginally active threshold at LogCurvP = 1.25)” and the LogCurvP is recorded as 0.85. For the same compound, the “viability percentages of Raji cells” value with Raji cells is more than 60%.
On to `COC(=O)COc1cccc2ccccc12` [Compound 17, Methyl 2-(naphthalen-1-yloxy)acetate], for which, in series [1], the “Exp. Act.” value was “Marginal active (active/marginally active threshold at LogCurvP = 1.25)” and the LogCurvP was found to be 1.04. In addition, the viability at 48 h, 32 nmol in series [2] is more than 60%.
In the same order, the values of `O=C(O)COc1cccc2ccccc12` [Compound 18, 2-(naphthalen-1-yloxy)acetic acid] are “Marginal active (active/marginally active threshold at LogCurvP = 1.25)”, 1.04 and more than 60%.
In the same order, the values of `COc1cc(/C=C/C(=O)CC(=O)/C=C/c2ccc(O)c(OC)c2)ccc1O` [Curcumin, reference compound] are “Active”, 1.43 and more than 60%.

The record behind these values is paper PMC5600879 (Journal of computer-aided molecular design, 2014).
